Measured values from ChEMBL document CHEMBL1145212, “Fluorinated diaryl sulfides as serotonin transporter ligands: synthesis, structure-activity relationship study, and in vivo evaluation of fluorine-18-labeled compounds as PET imaging agents” (J Med Chem, 2005).

Assays:
[1] = molecular target: Sodium-dependent noradrenaline transporter (Homo sapiens, UniProt P23975); assay: In vitro displacement of [3H]nisoxetine from human norepinephrine transporter expressed in HEK293 cells; format: cell-based
Procedure, shortened: (§1)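 Competitive binding using cloned human transporters expressed in HEK-293 cells. NET was labelled with [³H]nisoxetine and DAT with [³H]GBR12935, following a previously published procedure.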

[2] = molecular target: Sodium-dependent dopamine transporter (Homo sapiens, UniProt Q01959); assay: In vitro displacement of [3H]GBR-12935 from human dopamine transporter expressed in HEK293 cells; format: cell-based; procedure, shortened: as §1
Sodium-dependent dopamine transporter, sequence (Q01959 whole entry): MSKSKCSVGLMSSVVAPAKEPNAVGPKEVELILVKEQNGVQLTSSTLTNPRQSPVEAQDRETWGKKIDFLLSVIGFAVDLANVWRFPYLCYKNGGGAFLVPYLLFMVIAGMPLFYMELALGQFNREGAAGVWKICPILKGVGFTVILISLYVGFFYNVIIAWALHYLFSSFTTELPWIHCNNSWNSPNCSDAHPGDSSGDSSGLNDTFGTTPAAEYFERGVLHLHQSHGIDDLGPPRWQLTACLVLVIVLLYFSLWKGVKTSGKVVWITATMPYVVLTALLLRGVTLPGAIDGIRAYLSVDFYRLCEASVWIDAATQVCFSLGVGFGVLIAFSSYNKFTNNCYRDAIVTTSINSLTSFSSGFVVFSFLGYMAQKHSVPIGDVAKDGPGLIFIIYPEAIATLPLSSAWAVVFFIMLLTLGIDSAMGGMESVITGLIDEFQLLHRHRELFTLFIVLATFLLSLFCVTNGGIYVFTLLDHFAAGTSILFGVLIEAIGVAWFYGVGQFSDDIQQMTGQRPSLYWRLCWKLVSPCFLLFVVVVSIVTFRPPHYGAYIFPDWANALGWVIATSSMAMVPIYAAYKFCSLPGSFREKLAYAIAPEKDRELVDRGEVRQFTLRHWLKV

Sodium-dependent noradrenaline transporter, sequence (P23975 whole entry): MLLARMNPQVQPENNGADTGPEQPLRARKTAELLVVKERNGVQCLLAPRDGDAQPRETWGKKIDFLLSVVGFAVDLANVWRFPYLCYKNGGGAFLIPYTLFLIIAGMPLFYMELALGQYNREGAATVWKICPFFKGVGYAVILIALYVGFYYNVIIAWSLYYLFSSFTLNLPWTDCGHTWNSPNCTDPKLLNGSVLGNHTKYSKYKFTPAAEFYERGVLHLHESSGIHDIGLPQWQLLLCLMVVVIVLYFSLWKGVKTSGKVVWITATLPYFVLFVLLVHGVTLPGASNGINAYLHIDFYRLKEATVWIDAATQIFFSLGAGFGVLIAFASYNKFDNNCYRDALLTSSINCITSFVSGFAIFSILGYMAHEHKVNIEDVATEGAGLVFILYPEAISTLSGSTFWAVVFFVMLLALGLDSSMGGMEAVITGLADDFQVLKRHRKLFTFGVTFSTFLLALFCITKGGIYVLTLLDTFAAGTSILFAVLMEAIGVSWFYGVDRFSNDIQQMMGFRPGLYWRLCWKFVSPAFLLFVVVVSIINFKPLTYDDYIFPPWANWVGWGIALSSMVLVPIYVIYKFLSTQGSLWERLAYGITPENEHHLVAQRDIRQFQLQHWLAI

Ki [1]: 7.55 µM
Ki [2]: 2.12 µM
Compound: CCNCc1ccccc1Sc1ccc(C)cc1N
